Assay results from ChEMBL document CHEMBL1153030, “Synthesis, structural characterisation and biological evaluation of fluorinated analogues of resveratrol” (Bioorg Med Chem, 2009).

Key:
NCI-H460 = assay: Antiproliferative activity against human NCI-H460 cells assessed as cell growth at 100 uM after 48 hrs by alamar blue assay; format: functional; conditions: NCI-H460, 48 h, read-out: Activity
Method in brief: (§1)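 DTP three cell line one-dose prescreen: MCF7 (breast), NCI-H460 (lung), SF-268 (CNS). Cells inoculated and preincubated in microtiter plate, then single concentration of test agent added, 48 h incubation. Alamar blue endpoint. Growth expressed as percent of untreated control cells.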

SF-268 = assay: Antiproliferative activity against human SF268 cells assessed as cell growth at 100 uM after 48 hrs by alamar blue assay; format: functional; conditions: SF-268, 48 h, read-out: Activity; method in brief: as §1
MCF7 = assay: Antiproliferative activity against human MCF7 cells assessed as cell growth at 100 uM after 48 hrs by alamar blue assay; format: functional; conditions: MCF7, 48 h, read-out: Activity; method in brief: as §1
[1] = Antiproliferative activity against MRP1-expressing human DLKP cells assessed as cell proliferation at 10 uM after 5 days by acid phosphatase assay; format: functional; conditions: 120 h, read-out: Activity
Method in brief: (§2)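 Cell lines DLKP, DLKP-A and HT-144, seeded at 1 × 10³ cells/well (DLKP and DLKP-A) or 3 × 10³ cells/well (HT-144, higher density needed for cell-contact-dependent growth). 5 day drug exposure. Compounds tested alone and in combination with the P-gp/MRP1 substrate epirubicin. Read-out is cell proliferation (%) relative to untreated control.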

[2] = Solubility in DMSO-containing medium; format: physicochemical
Method in brief: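 Compounds were solubilised in a minimum amount of DMSO, then solubility was tested in culture media. A minimum concentration of 0.5 mg/ml in media was required before biological evaluation.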

[3] = Antiproliferative activity against P-gp expressing human DLKP-A cells assessed as cell proliferation at 10 uM after 5 days by acid phosphatase assay; format: functional; conditions: for growth at 10 µM: Homo sapiens, DLKP-A, 120 h, read-out: Activity; method in brief: as §2
[4] = Solubility of the compound in cell media; conditions: cell culture media
[5] = Antiproliferative activity against MRP1-expressing human DLKP cells after 5 days by acid phosphatase assay; format: functional, cell-based; conditions: 120 h; method in brief: as §2
[6] = Antiproliferative activity against P-gp expressing human DLKP-A cells after 5 days by acid phosphatase assay; format: functional, cell-based; conditions: 120 h; method in brief: as §2
HT-144 [7] = assay: Antiproliferative activity against human HT144 cells assessed as cell proliferation at 20 uM after 5 days by acid phosphatase assay; format: functional; conditions: HT-144, 120 h, read-out: Activity; method in brief: as §2
[8] = Antiproliferative activity against MRP1-expressing human DLKP cells assessed as cell proliferation at 5 uM after 5 days by acid phosphatase assay; format: functional; conditions: 120 h, read-out: Activity; method in brief: as §2
[9] = Antiproliferative activity against P-gp expressing human DLKP-A cells assessed as cell proliferation at 5 uM after 5 days by acid phosphatase assay; format: functional; conditions: 120 h, read-out: Activity; method in brief: as §2
HT-144 [10] = assay: Antiproliferative activity against human HT144 cells after 5 days by acid phosphatase assay; format: functional, cell-based; conditions: HT-144, 120 h; method in brief: as §2
[11] = Aqueous solubility of the compound; format: physicochemical; conditions: buffer
HT-29 = assay: Anticancer activity against human HT-29 cells; format: functional, cell-based
Method in brief: (§3)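 NCI 60 human tumour cell line panel; GI50, IC50, LC50 and TGI values calculated for each cell line.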

SK-OV-3 = assay: Anticancer activity against human SKOV3 cells; format: functional, cell-based; method in brief: as §3
DU-145 = assay: Anticancer activity against human DU145 cells; format: functional, cell-based; method in brief: as §3
HL-60(TB) = assay: Anticancer activity against human HL-60(TB) cells; format: functional, cell-based
Method in brief: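 Tested in the DTP 60 human tumour cell line panel, which covers leukaemia, lung, colon, CNS, melanoma, ovarian, renal, prostate and breast lines. GI50, IC50, LC50 and TGI were calculated for each cell line.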

SNB-75 = assay: Anticancer activity against human SNB75 cells; format: functional, cell-based; method in brief: as §3
EKVX = assay: Anticancer activity against human EKVX cells; format: functional, cell-based; method in brief: as §3
RXF 393 = assay: Anticancer activity against human RXF393 cells; format: functional, cell-based; method in brief: as §3
T47D = assay: Anticancer activity against human T47D cells; format: functional, cell-based; method in brief: as §3
SK-MEL-28 = assay: Anticancer activity against human SK-MEL-28 cells; format: functional, cell-based; method in brief: as §3
[12] = Antiproliferative activity against P-gp expressing human DLKP-A cells assessed as cell proliferation at 1.5 uM after 5 days by acid phosphatase assay; format: functional; conditions: 120 h, read-out: Activity; method in brief: as §2
[13] = Antiproliferative activity against MRP1-expressing human DLKP cells assessed as cell proliferation at 0.01 uM after 5 days by acid phosphatase assay; format: functional; conditions: 120 h, read-out: Activity; method in brief: as §2
HT-144 [14] = assay: Antiproliferative activity against human HT144 cells assessed as cell proliferation at 0.005 uM after 5 days by acid phosphatase assay; format: functional; conditions: HT-144, 120 h, read-out: Activity; method in brief: as §2

COc1ccc(/C=C/c2cc(F)cc(F)c2)cc1
growth at 100 µM (NCI-H460): 105% | growth at 100 µM (SF-268): 111% | growth at 100 µM (MCF7): 84%

COc1cc(/C=C/c2ccc(F)cc2)cc(OC)c1
growth at 100 µM (NCI-H460): 60% | growth at 100 µM (SF-268): 105% | growth at 100 µM (MCF7): 67%

Fc1ccc(/C=C/c2cc(F)cc(F)c2)cc1
growth at 100 µM (NCI-H460): 101% | growth at 100 µM (SF-268): 111% | growth at 100 µM (MCF7): 82%

CC(=O)Nc1ccc(/C=C/c2cc(F)cc(F)c2)cc1
growth at 10 µM [1]: 75% | solubility [2]: Soluble | growth at 10 µM [3]: 78% | solubility [4]: Soluble | IC50 [5]: 39 µM

CC(=O)Nc1cc(/C=C/c2ccc(F)cc2)cc(NC(C)=O)c1
growth at 10 µM [1]: 94% | IC50 [6]: > 50 µM | solubility [2]: Soluble | growth at 10 µM [3]: 96% | solubility [4]: Soluble | IC50 [5]: 50 µM

Nc1cc(N)cc(/C=C/c2ccc(F)cc2)c1
growth at 10 µM [1]: 87% | IC50 [6]: > 50 µM | solubility [2]: Soluble | growth at 10 µM [3]: 98% | solubility [4]: Soluble | IC50 [5]: > 50 µM

CC(=O)Oc1cc(/C=C/c2ccc(F)cc2)cc(OC(C)=O)c1
IC50 [6]: 19 µM | solubility [2]: Soluble | growth at 20 µM (HT-144 [7]): 100% | growth at 5 µM [8]: 100% | solubility [4]: Soluble | growth at 5 µM [9]: 89% | IC50 [5]: 25 µM | IC50 (HT-144 [10]): 56 µM

NCC(=O)Nc1ccc(/C=C/c2cc(F)cc(F)c2)cc1.O=C(O)C(F)(F)F
solubility [11]: Soluble | solubility [2]: Soluble

O=C(Nc1cc(/C=C/c2ccc(F)cc2)cc(NC(=O)C(F)(F)F)c1)C(F)(F)F
growth at 10 µM [1]: 95% | IC50 [6]: 20 µM | solubility [2]: Soluble | growth at 10 µM [3]: 84% | solubility [4]: Soluble | IC50 [5]: 28 µM

Oc1ccc(/C=C/c2cc(F)cc(F)c2)cc1
IC50 [6]: 14 µM | solubility [2]: Soluble | growth at 20 µM (HT-144 [7]): 105% | growth at 5 µM [8]: 74% | solubility [4]: Soluble | growth at 5 µM [9]: 85% | IC50 [5]: 6 µM | IC50 (HT-144 [10]): 59 µM

CC(=O)Oc1cc(O)cc(/C=C/c2ccc(F)cc2)c1
IC50 [6]: 21 µM | solubility [2]: Soluble | growth at 20 µM (HT-144 [7]): 110% | growth at 5 µM [8]: 98% | solubility [4]: Soluble | growth at 5 µM [9]: 90% | IC50 [5]: 21 µM | IC50 (HT-144 [10]): 54 µM

CC(=O)Oc1ccc(/C=C/c2cc(F)cc(F)c2)cc1
growth at 100 µM (NCI-H460): 7% | GI50 (HT-29): 80.6 µM | IC50 (HT-29): 73.7 µM | GI50 (SK-OV-3): 96.5 µM | IC50 (SK-OV-3): 83.1 µM | IC50 [6]: 10 µM | growth at 100 µM (SF-268): 1% | GI50 (DU-145): 128 µM | IC50 (DU-145): 100 µM | solubility [2]: Soluble | growth at 20 µM (HT-144 [7]): 85% | GI50 (HL-60(TB)): 117 µM | IC50 (HL-60(TB)): 54.6 µM | growth at 100 µM (MCF7): 22% | GI50 (SNB-75): 90.9 µM | IC50 (SNB-75): 60.3 µM | GI50 (EKVX): 117 µM | IC50 (EKVX): 78.7 µM | GI50 (RXF 393): 202 µM | IC50 (RXF 393): 75.9 µM | growth at 5 µM [8]: 52% | solubility [4]: Soluble | growth at 5 µM [9]: 50% | IC50 [5]: 7 µM | GI50 (T47D): 128 µM | IC50 (T47D): 79.8 µM | GI50 (SK-MEL-28): 83.1 µM | IC50 (SK-MEL-28): 70.1 µM | IC50 (HT-144 [10]): 36 µM

COc1cccc2c1C(=O)c1c(O)c3c(c(O)c1C2=O)C[C@@](O)(C(=O)CO)C[C@@H]3O[C@H]1C[C@H](N)[C@@H](O)[C@H](C)O1 [EPIRUBICIN]
growth at 1.5 µM [12]: 66% | growth at 0.01 µM [13]: 64% | growth at 0.005 µM (HT-144 [14]): 91%

Oc1ccc(/C=C/c2cc(O)cc(O)c2)cc1 [RESVERATROL]
growth at 10 µM [1]: 38% | IC50 [6]: 15 µM | growth at 20 µM (HT-144 [7]): 100% | Activity [3]: 66% | growth at 10 µM [3]: 67% | IC50 [5]: 10 µM | IC50 (HT-144 [10]): 40 µM
